Source: PubChem BioAssay
TRPC6 inhibitor: mouse TRPC6 channel inhibition | Q61143 | HEK293-TRPC6, membrane potential dye, ACh-evoked depolarization; hits give low values | B-score at 10 µM | actives 1.1% (n = 310,000);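 active = B-score under library mean minus 3 SD, initial fluorescence not abnormally high, positive integrated signal ratio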;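 note: B-score derived from integrated fluorescence ratio over the kinetic read; more negative B-score means stronger inhibition of depolarization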
Target sequence (Q61143 whole entry, looked up): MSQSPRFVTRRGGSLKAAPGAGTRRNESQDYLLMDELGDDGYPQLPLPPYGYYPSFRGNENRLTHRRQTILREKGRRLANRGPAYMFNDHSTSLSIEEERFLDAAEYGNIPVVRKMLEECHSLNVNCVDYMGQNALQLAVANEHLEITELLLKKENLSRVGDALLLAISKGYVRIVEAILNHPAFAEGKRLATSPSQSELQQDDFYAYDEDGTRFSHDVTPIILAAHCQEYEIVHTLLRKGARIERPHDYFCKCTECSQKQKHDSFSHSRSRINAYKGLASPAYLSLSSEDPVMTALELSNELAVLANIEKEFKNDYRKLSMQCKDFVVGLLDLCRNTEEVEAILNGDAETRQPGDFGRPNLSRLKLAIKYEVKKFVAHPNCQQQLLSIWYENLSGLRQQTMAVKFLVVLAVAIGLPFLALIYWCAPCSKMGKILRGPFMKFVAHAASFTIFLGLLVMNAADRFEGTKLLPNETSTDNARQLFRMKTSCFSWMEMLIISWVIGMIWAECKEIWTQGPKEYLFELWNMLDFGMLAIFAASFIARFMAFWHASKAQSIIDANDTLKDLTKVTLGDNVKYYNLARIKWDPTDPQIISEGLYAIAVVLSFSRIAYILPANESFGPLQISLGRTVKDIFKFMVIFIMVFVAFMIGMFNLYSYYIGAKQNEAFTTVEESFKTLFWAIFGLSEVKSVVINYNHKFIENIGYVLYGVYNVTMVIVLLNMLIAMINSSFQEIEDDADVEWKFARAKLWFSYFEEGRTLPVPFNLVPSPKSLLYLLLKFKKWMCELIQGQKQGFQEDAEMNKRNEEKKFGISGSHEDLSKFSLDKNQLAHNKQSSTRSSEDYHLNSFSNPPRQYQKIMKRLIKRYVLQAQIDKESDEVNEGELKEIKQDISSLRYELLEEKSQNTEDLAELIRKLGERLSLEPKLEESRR
Kir21 inh: Kir2.1 (mouse) channel inhibition; P35561; HEK293-Kir2.1, FluxOR thallium flux fluorescence; hits give low values; B-score at 10 µM; actives 0.85% (n = 310,000); AID 1672;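 active = fluorescence ratio B-score at or below minus 3 SD of library scores, with starting-brightness B-score within 2 SD, cut at about -4.2 in these data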;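 note: channel flux triggered by added potassium and thallium sulfate stimulus; B-score of peak minus minimum fluorescence over baseline after thallium stimulus; more negative B-score means stronger Kir2.1 block with less thallium influx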
TRPC4 inh: TRPC4 (mouse) channel inhibition. Q9QUQ5. HEK293 TRPC4beta/mu-opioid, DAMGO-evoked Fluo4 calcium flux; hits give low values. B-score at 10 µM. actives 0.39% (n = 300,000);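 active = B-score over 3 SD under the library average, no early fluorescence shift, positive overall ratio signal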
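Material: HEK293 cells with stable TRPC4beta plus mu-opioid receptor expression / Probe or stimulus: DAMGO in two steps, submaximal then maximal / Compound: single concentration per test compound / Technique: kinetic Fluo4 fluorescence imaging of calcium influx / Read-out: per-well B score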
TRPC6 act: activates the mouse TRPC6 cation channel; HEK293-TRPC6 membrane potential dye fluorescence; hits give high values; actives 0.13% (n = 310,000); B-score at 10 µM;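 active = B-score of the integrated fluorescence ratio above library mean plus 3 SD, and starting fluorescence ratio within library mean plus 5 SD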;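 note: higher score means more depolarization so channel activation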
TRPC4 act: TRPC4 (mouse) channel activation | Q9QUQ5 | actives 0.49% (n = 310,000) | B-score at 10 µM | HEK293 TRPC4beta/mu-opioid, Fluo4 calcium fluorescence; hits give high values;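 active = B-score above 5 SD of library B-scores, and initial fluorescence ratio not above library mean plus 5 SD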;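 note: positive B-score marks a calcium rise read as TRPC4 activation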
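system = HEK293 cells stably co-expressing mouse TRPC4beta and mu-opioid receptor | schedule = Fluo4 dye loading 45 min at room temperature, 110 s recording | measure = B-scored integrated calcium fluorescence ratio | signal = Fluo4 calcium-sensitive dye fluorescence, kinetic, 1 Hz baseline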
TRPC4 PAM: allosterically enhances the mouse TRPC4 cation channel; actives 0.42% (n = 310,000); HEK293 TRPC4beta/mu-opioid, DAMGO EC20, Fluo-4 Ca2+ flux; hits give high values; Q9QUQ5; B-score at 10 µM;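 active = B-score of calcium response area above 5 SD of library B-scores, with initial fluorescence ratio within 5 SD of library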
TRPC4 sel inh 2: second selectivity test of TRPC6 inhibitors: effect on mouse TRPC4 | shares compounds with TRPC6 inhibitor | HEK293 TRPC4/MOR, membrane potential dye fluorescence; channel activated by saturating DAMGO dose | inhibition, % at 10 µM | actives 42% (n = 920);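 active = compounds whose fluorescence signal differed from control wells by over 3 SD, either direction, in both duplicate plates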
TRPC4 spec: mouse TRPC4 off-target activity of TRPC6 inhibitors; HEK293 TRPC4/mu-opioid, membrane potential fluorescence; actives 61% (n = 920); shares compounds with TRPC6 inhibitor; activity change, negative = inhibition, % at 10 µM;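 active = rise or fall in signal beyond 3 SD of buffer-only wells in both replicate plates, either sign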;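 note: integrated kinetic ratio of fluorescence range over baseline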
HEK293 MPD ctr 2-1: second counter-screen for TRPC6 inhibitors: parental HEK293 cells | shares compounds with TRPC6 inhibitor | parental HEK293 membrane potential dye fluorescence; maximal acetylcholine challenge after compound addition | signal change vs control, % at 10 µM | actives 31% (n = 920);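 active = membrane potential signal moving either way by over 3 SD of the maximum-effect control, in both duplicate plates, meaning non-specific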
HEK293 MPD ctr-1: parental HEK293 nonspecific activity of TRPC6 inhibitors. shares compounds with TRPC6 inhibitor. parental HEK293 membrane potential dye fluorescence. membrane potential signal change, % at 10 µM. actives 60% (n = 920). AID 2780;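 active = membrane potential signal shifting up or down by more than 3 SD of buffer-only wells, on both duplicate plates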
HEK293 MPD ctr-2: checks TRPC6 modulator effects in parental HEK293 cells. shares compounds with TRPC6 inhibitor. membrane potential dye fluorescence. membrane potential signal change, % at 10 µM. actives 51% (n = 2,400). AID 488924;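 active = membrane potential signal moves up or down beyond 5 SD from buffer-only wells, on both duplicate plates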
HEK293 MPD ctr 2-2: parental HEK293 nonspecific activity of TRPC6 modulators, second screen. shares compounds with TRPC6 inhibitor. membrane potential dye fluorescence; after compound, maximal acetylcholine stimulation. inhibition, % at 10 µM. actives 14% (n = 2,400). AID 488926;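 active = membrane potential signal drops by more than 5 SD from the mean control signal, in both duplicate plates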
TRPC4/MOR mod: selectivity of TRPC6 modulators against mouse TRPC4; shares compounds with TRPC6 inhibitor; HEK293 TRPC4/mu-opioid, membrane potential fluorescence; percent change from control (negative = decrease, positive = increase), % at 10 µM; actives 69% (n = 2,400); AID 488927;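 active = membrane potential signal moved up or down beyond 5 SD of buffer control wells, in both duplicate plates, actives on both sides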
TRPC4/MOR inh 2: second selectivity test of TRPC6 modulators against mouse TRPC4 | shares compounds with TRPC6 inhibitor | HEK293 TRPC4/mu-opioid, membrane potential dye fluorescence; stimulated with maximal-effect DAMGO | inhibition, % at 10 µM | actives 55% (n = 2,400) | AID 488928;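 active = drop in membrane potential signal beyond 5 SD of the control wells in both duplicate plates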;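 note: TRPC4 counter screen for TRPC6 hits run under conditions tuned for TRPC6 not TRPC4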
TRPC6 inh conf: confirmation of mouse TRPC6 inhibitors. shares compounds with TRPC6 inhibitor. HEK293-TRPC6, membrane potential dye, ACh-evoked depolarization. inhibition, % at 10 µM. actives 43% (n = 3,300);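 active = fluorescence ratio falls more than 5 SD below the full-stimulation control mean, in both duplicate runs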;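 note: integrated fluorescence ratio of peak minus minimum over baseline after agonist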
TRPC6 act conf: confirmation of mouse TRPC6 activators; shares compounds with TRPC6 inhibitor; HEK293-TRPC6 membrane potential dye fluorescence, FDSS; activation, % at 10 µM; actives 11% (n = 2,800);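 active = ratio signal rise beyond 5 SD above unstimulated control wells' mean, seen in both duplicate runs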
Each line names hits and unclear results; the compound was inactive in the other large screens (follow-up assays come after a bar, where shown); ! = a repeat was not active. Hits are enriched below; roughly 3% of the tested compounds scored in any of these assays.

CCOC(=O)/C(C#N)=C/c1c(N2CCN(c3ccccc3)CC2)nc2ccccn2c1=O	none
CCCCC[n+]1cccc2c3ccccc3ccc21	TRPC6 inhibitor -9.24 | HEK293 MPD ctr-2 -238.0% | HEK293 MPD ctr 2-2 inactive | TRPC4/MOR mod -39.0% | TRPC4/MOR inh 2 66.0% | TRPC6 inh conf 58.5% | TRPC6 act conf inactive
CN(C)CCN(C(=O)CN1C(=O)c2ccccc2C1=O)c1nc2cc3c(cc2s1)OCO3	none
COCCCn1c(=NC(=O)c2ccncc2)c(C#N)cc2c(=O)n3cccc(C)c3nc21	none
CCOC(=O)C1(Cc2ccccc2C)CCCN(C(=O)CCc2cccnc2)C1 (stereo not drawn)	none
Cc1ccc(-c2noc(CCC(=O)NCCN3CCOCC3)n2)cc1	none
COc1ccc(NC(=O)CCNS(=O)(=O)c2ccc(C)c(C)c2)cc1OC	none
COc1ccc(-c2csc(N(CCCN(C)C)C(=O)c3ccccc3C)n2)cc1	TRPC6 inhibitor -8.9 | TRPC4 sel inh 2 43% | TRPC4 spec inactive | HEK293 MPD ctr 2-1 inactive | HEK293 MPD ctr-1 inactive | TRPC6 inh conf 62% | TRPC6 act conf inactive
COc1ccc(S(=O)(=O)N2CCOc3ccccc32)cc1	none
CC(N)C12CC3CC(CC(C3)C1)C2 (stereo not drawn)	TRPC6 inhibitor -5.4! | HEK293 MPD ctr-2 inactive | HEK293 MPD ctr 2-2 inactive | TRPC4/MOR mod inactive | TRPC4/MOR inh 2 30% | TRPC6 inh conf inactive | TRPC6 act conf inactive
O=C(CSCc1cnn(-c2ccccc2)c1-n1cccc1)NCc1ccccn1	TRPC6 inhibitor -6.28, Kir21 inh -4.4 | HEK293 MPD ctr-2 inactive | HEK293 MPD ctr 2-2 inactive | TRPC4/MOR mod 11.0% | TRPC4/MOR inh 2 inactive | TRPC6 inh conf inactive
OCCCn1c(-c2ccccc2)csc1=Nc1ccccc1	TRPC6 inhibitor -5.76 | HEK293 MPD ctr-2 382.0% | HEK293 MPD ctr 2-2 141.0% | TRPC4/MOR mod 76.5% | TRPC4/MOR inh 2 inactive | TRPC6 inh conf 126.0%
c1ccc(CN2CCN(Cc3nnc(-c4ccccc4)o3)CC2)cc1	TRPC6 inhibitor -5.64 | HEK293 MPD ctr-2 inactive | HEK293 MPD ctr 2-2 66.5% | TRPC4/MOR mod 11.0% | TRPC4/MOR inh 2 inactive | TRPC6 inh conf 64.0%
Fc1cccc(NCc2cn3ccccc3n2)c1	TRPC6 inhibitor -5.5 | HEK293 MPD ctr-2 inactive | HEK293 MPD ctr 2-2 inactive | TRPC4/MOR mod inactive | TRPC4/MOR inh 2 inactive | TRPC6 inh conf inactive | TRPC6 act conf inactive
CNC(=O)c1ccc(Nc2nnc(-c3ccc(O)cc3)c3ccccc23)cc1	none
CN1CCN(C2CCN(S(=O)(=O)c3ccc(C(C)(C)C)cc3)CC2)CC1	TRPC6 act 13.4 | HEK293 MPD ctr-2 193.0% | HEK293 MPD ctr 2-2 inactive | TRPC4/MOR mod 32.5% | TRPC4/MOR inh 2 inactive | TRPC6 inh conf inactive | TRPC6 act conf 104.0%
CC1CCN(Cc2ccc(NC(=O)C3CCN(c4nnc(-n5cccc5)s4)CC3)cc2)CC1	TRPC6 inhibitor -7.8 | TRPC4 sel inh 2 71% | TRPC4 spec inactive | HEK293 MPD ctr 2-1 inactive | HEK293 MPD ctr-1 inactive | TRPC6 inh conf inactive | TRPC6 act conf inactive
CCc1cc(-c2[nH]ncc2-c2ccc(OC)cc2)c(O)cc1O	none
COc1ccc(Cc2nnc(NC(=O)C3CC(=O)N(c4ccccc4)C3)s2)cc1OC (stereo not drawn)	none
O=C(c1ccc(C(=O)N2CCCc3ccccc32)s1)N1CCCc2ccccc21	TRPC6 inhibitor -6.6 | TRPC4 sel inh 2 inactive | TRPC4 spec 3.9% | HEK293 MPD ctr 2-1 inactive | HEK293 MPD ctr-1 3.6% | TRPC6 inh conf inactive
Cc1cccc(CC(Cc2nc3ccccc3[nH]2)c2nc3ccccc3[nH]2)c1 (stereo not drawn)	none
Cc1[nH]c2c(Cl)cccc2c(=O)c1CN1CCCCCC1	TRPC6 inhibitor -5.9 | HEK293 MPD ctr-2 -73% | HEK293 MPD ctr 2-2 inactive | TRPC4/MOR mod -18% | TRPC4/MOR inh 2 inactive | TRPC6 inh conf inactive | TRPC6 act conf inactive
CCC1(C)COC(C)(CC(=O)NNC(=O)Nc2ccccc2)OC1 (stereo not drawn)	none
CC(=O)/C(=N/Nc1ccccc1[N+](=O)[O-])N1CCCc2ccccc21	TRPC6 inhibitor -6.6 | HEK293 MPD ctr-2 inactive | HEK293 MPD ctr 2-2 inactive | TRPC4/MOR mod inactive | TRPC4/MOR inh 2 49% | TRPC6 inh conf inactive | TRPC6 act conf inactive
Nc1ccccc1Sc1ccc(C(=O)c2ccccc2C(=O)O)cc1[N+](=O)[O-]	none
Fc1ccc2[nH]c3c(c2c1)CN(C(=S)NCc1ccccc1)CC3	TRPC6 inhibitor -11.7 | TRPC4 sel inh 2 inactive | TRPC4 spec -12.9% | HEK293 MPD ctr 2-1 inactive | HEK293 MPD ctr-1 inactive | TRPC6 inh conf 127.4%
O=C1CSC(c2cccnc2)N1C1CCCCC1 (stereo not drawn)	none
O=C(COc1ccc(Cl)cc1Cl)N1CCN(c2ccccn2)CC1	none
